# Measured values reported in the array DNA melting data of Ke et al. (doi:10.1101/2024.01.08.574731).
# Legend:
# [1] = folding enthalpy; higher = less favourable; fluorescence melt of hairpins on a sequencing array, two-state fit; details: sodium 0.088 M
# In short: (§1)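 Melting temperature and folding enthalpy were derived from bootstrapped two-state fits. The fitted temperatures were raised by 9.35 °C to agree with UV melts, and four replicates were combined by inverse variance. The underlying data were Cy3 fluorescence images of library hairpins, with annealed Cy3 and quencher oligos, on a sequenced MiSeq flow cell in 50 mM Na-HEPES pH 8.0, 25 mM NaCl, taken in 2.5 °C steps up to 60 °C, normalised to pre-quench Cy3 and to control constructs.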
# [2] = melting temperature; fluorescence melt of hairpins on a sequencing array, two-state fit, raised by 9.35 °C to match UV melts; details: sodium 0.088 M
# In short: as §1
sequence,measurement,setting,value
GTCGCGGCGAAAGCCGAC (((..(((....)))))),folding enthalpy,[1],-7.7 kcal/mol
same,Tm,[2],42.2 °C
GCAAGCTCGAAAGAGTGC (((..(((....)))))),folding enthalpy,[1],-16.9 kcal/mol
same,Tm,[2],36.9 °C
GCGGGGCGAAAGCCGAGC ((..(((....)))..)),folding enthalpy,[1],-24.9 kcal/mol
same,Tm,[2],66.2 °C
GAACTCGGAAACAAGTTC (((((.(....).))))),folding enthalpy,[1],-22.7 kcal/mol
same,Tm,[2],34 °C
GGCTTCGGAAACGAAGTC (.(((((....))))).),folding enthalpy,[1],-30.1 kcal/mol
same,Tm,[2],53.5 °C
GGTGCTCCGAAAGGAACC (((..(((....)))))),folding enthalpy,[1],-11.3 kcal/mol
same,Tm,[2],32.5 °C
GGCCAACGAAAGTTAGCC (((.(((....))).))),folding enthalpy,[1],-29.1 kcal/mol
same,Tm,[2],50.1 °C
GGATGCGAAAGCAGCTCC ((((((....)))..))),folding enthalpy,[1],-11.3 kcal/mol
same,Tm,[2],47.5 °C
GATCCCCCACGGGATC ((((((....)))))),folding enthalpy,[1],-35.6 kcal/mol
same,Tm,[2],58.1 °C
GCATGCGAAAGCACGTGC ((((((....)))..))),folding enthalpy,[1],-19.2 kcal/mol
same,Tm,[2],39.8 °C
GCGATGAAAATCGC (((((....))))),folding enthalpy,[1],-31.7 kcal/mol
same,Tm,[2],61.6 °C
GTTGCGGGAAACTGCGAC ((.((.(....).)).)),folding enthalpy,[1],-11 kcal/mol
same,Tm,[2],38 °C
GTAGTCCGAAAGGATTAC (((.(((....))).))),folding enthalpy,[1],-34.5 kcal/mol
same,Tm,[2],49.4 °C
GCCTGTCGAAAGACGGC (((.(((....)))))),folding enthalpy,[1],-31.2 kcal/mol
same,Tm,[2],56.5 °C
GGAATCGGAAACGGTTTC (.((.((....)).)).),folding enthalpy,[1],-26.3 kcal/mol
same,Tm,[2],32.4 °C
GGTGGCGAAAGCCCAACC ((((((....)))..))),folding enthalpy,[1],-14.8 kcal/mol
same,Tm,[2],42 °C
GACTAGCCGAAAGGCGTC (((..(((....)))))),folding enthalpy,[1],-9.39 kcal/mol
same,Tm,[2],40.5 °C
GCTACCCGAAAGGGAGC (((.(((....)))))),folding enthalpy,[1],-23.1 kcal/mol
same,Tm,[2],55.5 °C
GGGTCCGCGAAAGCGCCC (((..(((....)))))),folding enthalpy,[1],-14.9 kcal/mol
same,Tm,[2],40 °C
GCCGTTCGAAAGAAGGGC (((.(((....))).))),folding enthalpy,[1],-44 kcal/mol
same,Tm,[2],60.2 °C
GCTTTCGAAAGAAAGC ((((((....)))))),folding enthalpy,[1],-42.3 kcal/mol
same,Tm,[2],65.1 °C
GATCTGCCGACAGATC ((((((....)))))),folding enthalpy,[1],-29.7 kcal/mol
same,Tm,[2],50.1 °C
GGCCAGGGAAACCTGGTC (.(((((....))))).),folding enthalpy,[1],-33.5 kcal/mol
same,Tm,[2],57.6 °C
TTGTCGAAAGACAA (((((....))))),folding enthalpy,[1],-18.1 kcal/mol
same,Tm,[2],55 °C
GTGCCTCGAAAGAGCAC (((.(((....)))))),folding enthalpy,[1],-28.5 kcal/mol
same,Tm,[2],53.5 °C
GCATAACCGAAAGGTTGC (((..(((....)))))),folding enthalpy,[1],-15.4 kcal/mol
same,Tm,[2],46.6 °C
GCCCAGGGAAACCCGAGC ((.(.((....)).).)),folding enthalpy,[1],-6.87 kcal/mol
same,Tm,[2],28.3 °C
GGTGTGGGAAACCACATC (.(((((....))))).),folding enthalpy,[1],-21.1 kcal/mol
same,Tm,[2],51.2 °C
GCTTCTCGAAAGAGCAGC (((.(((....))).))),folding enthalpy,[1],-24 kcal/mol
same,Tm,[2],46.8 °C
GGCCGAACGAAAGTTGCC (((..(((....)))))),folding enthalpy,[1],-23.5 kcal/mol
same,Tm,[2],38.9 °C
GGCTTGCGAAAGCAGCC (((.(((....)))))),folding enthalpy,[1],-29.1 kcal/mol
same,Tm,[2],65.3 °C
GCGGTTCGAAAGAATCGC (((.(((....))).))),folding enthalpy,[1],-43.4 kcal/mol
same,Tm,[2],66.4 °C
GATCGCAACTGCGATC ((((((....)))))),folding enthalpy,[1],-33.8 kcal/mol
same,Tm,[2],69.2 °C
CGGACGGAAACGTTACCG ((((((....)))..))),folding enthalpy,[1],-20.6 kcal/mol
same,Tm,[2],36.3 °C
GATACCCGAAAGGGGATC (((.(((....))).))),folding enthalpy,[1],-30.2 kcal/mol
same,Tm,[2],60 °C
GCACTGGGAAACCAGCGC ((.((((....)))).)),folding enthalpy,[1],-40.7 kcal/mol
same,Tm,[2],51.9 °C
GGCGGGGGAAACTCCGCC (((((.(....).))))),folding enthalpy,[1],-38 kcal/mol
same,Tm,[2],67.7 °C
GCGACCGAAAGGTTCGC ((((((....))).))),folding enthalpy,[1],-33 kcal/mol
same,Tm,[2],65.6 °C
GTAAGGAAACTTAC (((((....))))),folding enthalpy,[1],-14.3 kcal/mol
same,Tm,[2],37.9 °C
GCGTTTCAACGC ((((....)))),folding enthalpy,[1],-27.6 kcal/mol
same,Tm,[2],60.2 °C
GTAACTGGAAACAGTCAC ((.((((....)))).)),folding enthalpy,[1],-17 kcal/mol
same,Tm,[2],34.8 °C
GCCAGTGGAAACACCAGC ((..(((....)))..)),folding enthalpy,[1],-13.9 kcal/mol
same,Tm,[2],33.1 °C
GAGTCGGGAAACCGATTC ((.((((....)))).)),folding enthalpy,[1],-25 kcal/mol
same,Tm,[2],47.7 °C
GGATGTGGAAACATGTCC (((..((....))..))),folding enthalpy,[1],-20.9 kcal/mol
same,Tm,[2],40 °C
GTGCGAACGAAAGTTCAC (((..(((....)))))),folding enthalpy,[1],-12.1 kcal/mol
same,Tm,[2],53.3 °C
GTATTAGGAAACCAATAC (((((.(....).))))),folding enthalpy,[1],-14.2 kcal/mol
same,Tm,[2],25.9 °C
GGTCCACCGAAAGGTACC (((..(((....)))))),folding enthalpy,[1],-11.9 kcal/mol
same,Tm,[2],29.2 °C
GTCTTGGGAAACTGAGAC ((((..(....)..)))),folding enthalpy,[1],-23.8 kcal/mol
same,Tm,[2],35.1 °C
ACGATGAAAATCGT (((((....))))),folding enthalpy,[1],-19 kcal/mol
same,Tm,[2],51 °C
GATCTTCAAAAGATC ((((((...)))))),folding enthalpy,[1],-19.2 kcal/mol
same,Tm,[2],41 °C
GTTGTGGCGAAAGCCAAC (((..(((....)))))),folding enthalpy,[1],-18.3 kcal/mol
same,Tm,[2],53.7 °C
TCACGGAAACGTGA (((((....))))),folding enthalpy,[1],-19.9 kcal/mol
same,Tm,[2],50.9 °C
GGAACCGAAAGGTAATCC ((((((....)))..))),folding enthalpy,[1],-9.87 kcal/mol
same,Tm,[2],26.8 °C
GTCAGGGGAAACTCTGAC (((((.(....).))))),folding enthalpy,[1],-33.4 kcal/mol
same,Tm,[2],48.9 °C
GGGCTCGAAAGAGGCCCC ((((((....)))..))),folding enthalpy,[1],-12.3 kcal/mol
same,Tm,[2],67 °C
GTTTACGAAAGTATAAC ((((((....))).))),folding enthalpy,[1],-12.8 kcal/mol
same,Tm,[2],32.4 °C
GACAGTGCGAAAGCAGTC (((..(((....)))))),folding enthalpy,[1],-13.3 kcal/mol
same,Tm,[2],40.5 °C
GATCTGCCTTCAGATC ((((((....)))))),folding enthalpy,[1],-30.7 kcal/mol
same,Tm,[2],49 °C
GCCAGGCGAAAGCTAGGC (((..((....))..))),folding enthalpy,[1],-27.9 kcal/mol
same,Tm,[2],61.3 °C
GTAGGCGAAAGCCCTAC ((((((....))).))),folding enthalpy,[1],-14.8 kcal/mol
same,Tm,[2],47.7 °C
GCGTATGGAAACATGTGC ((..(((....)))..)),folding enthalpy,[1],-11.6 kcal/mol
same,Tm,[2],38.8 °C
GGGCCGCGAAAGCGACCC (((.(((....))).))),folding enthalpy,[1],-29.7 kcal/mol
same,Tm,[2],68.8 °C
GGGCCGTCGAAAGACCCC (((..(((....)))))),folding enthalpy,[1],-16.6 kcal/mol
same,Tm,[2],44.4 °C
GCTTTGCGAAAGCCATGC ((.(.((....)).).)),folding enthalpy,[1],-11.6 kcal/mol
same,Tm,[2],31.3 °C
GCCCGGCGAAAGCCCGGC (((.(((....))).))),folding enthalpy,[1],-17.1 kcal/mol
same,Tm,[2],60.5 °C
GATTCCGAAAGGAAAATC ((((((....)))..))),folding enthalpy,[1],-14 kcal/mol
same,Tm,[2],32.3 °C
GGGTATGGAAACATGCCC (((.(((....))).))),folding enthalpy,[1],-50.4 kcal/mol
same,Tm,[2],54.3 °C
GCCTAGCCGAAAGGCGGC (((..(((....)))))),folding enthalpy,[1],-14.1 kcal/mol
same,Tm,[2],59.7 °C
GATCGGGGTCCCGATC ((((((....)))))),folding enthalpy,[1],-39.5 kcal/mol
same,Tm,[2],61 °C
GATCTGCTCGCAGATC ((((((....)))))),folding enthalpy,[1],-47.5 kcal/mol
same,Tm,[2],62.6 °C
GCGAACGAAAGTTAGCGC ((((((....)))..))),folding enthalpy,[1],-31 kcal/mol
same,Tm,[2],55.8 °C
GAAAGGGGAAACCCTCTC ((.((((....)))).)),folding enthalpy,[1],-17.3 kcal/mol
same,Tm,[2],26.8 °C
GGGATAACGAAAGTTCCC (((..(((....)))))),folding enthalpy,[1],-26.7 kcal/mol
same,Tm,[2],42.4 °C
GACGGTGGAAACACCACC (..((((....))))..),folding enthalpy,[1],-11.1 kcal/mol
same,Tm,[2],35.2 °C
GGCCTGGGAAACCAGACC ((.((((....)))).)),folding enthalpy,[1],-30.1 kcal/mol
same,Tm,[2],49 °C
GGCGTCCGAAAGGAGCC (((.(((....)))))),folding enthalpy,[1],-25.9 kcal/mol
same,Tm,[2],59.5 °C
GCTCACGAAAGTGAAGC ((((((....))).))),folding enthalpy,[1],-29 kcal/mol
same,Tm,[2],56 °C
GATCTTTGAAAAGATC ((((((....)))))),folding enthalpy,[1],-29.4 kcal/mol
same,Tm,[2],42.2 °C
GATCCATGAATGGATC ((((((....)))))),folding enthalpy,[1],-45.1 kcal/mol
same,Tm,[2],53.3 °C
GCGAGCGAAAGCTTACGC ((((((....)))..))),folding enthalpy,[1],-20.6 kcal/mol
same,Tm,[2],50.7 °C
GCGAGTATTCGC ((((....)))),folding enthalpy,[1],-26.6 kcal/mol
same,Tm,[2],57.2 °C
GGCAAAGGAAACTTTGTC (.(((((....))))).),folding enthalpy,[1],-29.1 kcal/mol
same,Tm,[2],46.5 °C
GCGGCCCACCGC ((((....)))),folding enthalpy,[1],-19.6 kcal/mol
same,Tm,[2],60 °C
GCTCTGCGAAAGCATAGC (((.(((....))).))),folding enthalpy,[1],-41.8 kcal/mol
same,Tm,[2],49.8 °C
GCGAATCATCGC ((((....)))),folding enthalpy,[1],-23.6 kcal/mol
same,Tm,[2],47.6 °C
GAACGGCCGAAAGGCTTC (((..(((....)))))),folding enthalpy,[1],-7.62 kcal/mol
same,Tm,[2],21.1 °C
GTTCGCGGAAACGTGGAC ((.(.((....)).).)),folding enthalpy,[1],-26.9 kcal/mol
same,Tm,[2],44.8 °C
GGCACTCGAAAGAGCGCC (((.(((....))).))),folding enthalpy,[1],-53 kcal/mol
same,Tm,[2],59.3 °C
GACTGCGGAAACGCGGTC (((.(((....))).))),folding enthalpy,[1],-34.1 kcal/mol
same,Tm,[2],63.5 °C
GTGCCGGCGAAAGCCCAC (((..(((....)))))),folding enthalpy,[1],-6.81 kcal/mol
same,Tm,[2],59.9 °C
GGCCAAGAAATTGGCC ((((((....)))))),folding enthalpy,[1],-40.1 kcal/mol
same,Tm,[2],64.4 °C
GCCTTCGAAAGAAAGGC ((((((....))).))),folding enthalpy,[1],-30.3 kcal/mol
same,Tm,[2],54 °C
